Reference: PubChem BioAssay
Calls of active or inactive are those of the source.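 Rule for the calls, unless noted: active = viability loss from added drug above about 55%, and viability with drug at most 40%, in both replicates (limit read from the data, passing the limit was not always enough); inconclusive = both conditions met in only one replicate; inactive = neither replicate meets both conditions.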

Tests used:
[1] = HUVEC growth inhibition – cell-based, human, primary screen (AID 575;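 active = viability at or below 30% in both replicate assays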;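 note: 100% = median of untreated cell wells with 0.1% DMSO on each plate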); details: HUVEC proliferation, CellTiter-Glo luminescence, 72 h; at 10 µM; stronger effect = lower value
Summary of the method: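 Test system: primary human umbilical vein endothelial cells; medium: endothelial basal medium with 2% FBS plus growth supplements; dosing: 10 µM compound only; times: 72 h treatment at 37 °C; signal: CTG luminescence; read-out: % viability relative to median vehicle-well signal on each plate; control set: vehicle and MePR control wells; plate: 384-well, collagen-coated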

[2] = growth inhibitors of H69AR lung tumor, primary screen, human, duplicate replicates (AID 580;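 active = viability at or under a set limit in both replicates, limit being median viability minus 3 SD, cut at about 48% in these data, passing the limit was not always enough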;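 note: 100% = mean luminescence of untreated wells and 0% = no signal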); details: H69AR lung tumor cells viability, ATP luminescence, 72 h; at 10 µM; stronger effect = lower value
[3] = reversal of MRP1-mediated doxorubicin resistance, pilot screen, H69AR cells, doxorubicin co-treatment (AID 601); details: CellTiter-Glo, 72 h, at 10 µM; for differential viability (reversal): stronger effect = higher value
[4] = 384-well plate pilot, post-Golgi transport modulator project, inhibition of yeast transport mutant growth (AID 636; in the data active = inhibition above about 31%); details: absorbance 615 nm, about 18 h, stronger effect = higher value
[5] = growth suppression of yeast trafficking mutant, preliminary HTS, modulators of trafficking downstream of Golgi apparatus project, 1536-format plate, OD 615 nm (AID 637; in the data active = inhibition above about 30%); details: yeast transport mutant growth, absorbance 615 nm, 18 h; stronger effect = higher value
[6] = H69AR cells + 2 uM doxorubicin, measured here: viability with 2 uM doxorubicin, stronger effect = lower value
[7] = H69AR cells, compound alone cytotoxicity

Row | SMILES | viability [1] | viability [2] | differential viability (reversal) ([3]; H69AR cells + 2 uM doxorubicin) | viability [3, 6] [%] | viability [3, 7] [%] | inhibition [4] | inhibition [5]
1 | CCSc1nc(-c2ccc(OC)cc2)ccc1C#N | 65.8% (inactive) | 66.5% (inactive) | -19.8% (inactive) | 86.3 | 66.5 | -1.69% (inactive) | -1.27% (inactive)
2 | Cc1cccc(-n2c(N)c(C(=O)N3CCN(C)CC3)sc2=S)c1 | 101% (inactive) | 92.2% (inactive) | 8.09% (inactive) | 84.2 | 92.2 | -0.39% (inactive) | -7.3% (inactive)
3 | CCN1CCN(Cc2c(C)[nH]c3ccc(OC)cc3c2=O)CC1 | 96.8% (inactive) | 93.5% (inactive) | 4.75% (inactive) | 88.8 | 93.5 | -2.73% (inactive) | 4.44% (inactive)
4 | O=C1CC(Cc2ccccc2)C(=O)N1CCc1ccc2c(c1)OCO2 (centres undefined) | 97.7% (inactive) | 102% (inactive) | 4.62% (inactive) | 97.7 | 102 | -5.32% (inactive) | 3.65% (inactive)
5 | CCCSC1=C(C#N)C(c2ccccc2OCC)CC(=O)N1 (centres undefined) | 79% (inactive) | 90.1% (inactive) | -3.18% (inactive) | 93.3 | 90.1 | -2.5% (inactive) | 3.33% (inactive)
6 | Cc1nc(-c2ccc(NC(=O)c3cccs3)cc2)cs1 | 58.8% (inactive) | 62.3% (inactive) | 9.12% (inactive) | 53.2 | 62.3 | 0.13% (inactive) | 1.9% (inactive)
7 | CC1(C)CC(=O)C2=C(C1)Nc1nc(SCCN3CCOCC3)[nH]c(=O)c1C2c1cccs1 (centres undefined) | 99.6% (inactive) | 89.9% (inactive) | 2.1% (inactive) | 87.8 | 89.9 | 1.69% (inactive) | 24% (inactive)
8 | Cc1cc(C(=O)Nc2cccc(O)c2)c(C)o1 | 87.1% (inactive) | 90% (inactive) | 3.61% (inactive) | 86.4 | 90 | -4.55% (inactive) | 3.17% (inactive)
9 | Cc1ccc(OCc2nnc(SCC(=O)N3CCOCC3)n2C)cc1 | 102% (inactive) | 106% (inactive) | 17.4% (inactive) | 88.5 | 106 | -0.93% (inactive) | -6.35% (inactive)
10 | Cn1c(=O)[nH]c(=O)c2c1nc(NC1CCCCC1)n2CC(=O)NC1CCCCC1 | 99.5% (inactive) | 94.7% (inactive) | 14.6% (inactive) | 80.1 | 94.7 | -7.6% (inactive) | 5.87% (inactive)
11 | O=S(=O)(c1ccc2c(c1)OCCO2)N(Cc1ccc(F)cc1)Cc1nnc(-c2cccs2)o1 | 81% (inactive) | 92.1% (inactive) | 8.63% (inactive) | 83.4 | 92.1 | -3.38% (inactive) | 0.79% (inactive)
12 | O=C1c2ccccc2C(=O)N1CCCCN1CCN(CCCCN2C(=O)c3ccccc3C2=O)CC1 | 93% (inactive) | 97.5% (inactive) | 12.7% (inactive) | 84.8 | 97.5 | -7.33% (inactive) | 6.98% (inactive)
13 | c1ccc(-c2noc(-c3cccnc3)n2)nc1 | 84.8% (inactive) | 72.1% (inactive) | 4.56% (inactive) | 67.5 | 72.1 | -3.77% (inactive) | 6.67% (inactive)
14 | COC(=O)c1c(NC(=O)C2CC=CCC2C(=O)O)sc(C(N)=O)c1C (centres undefined) | 75.4% (inactive) | 98.2% (inactive) | 4.23% (inactive) | 94 | 98.2 | -7.76% (inactive) | -6.03% (inactive)
15 | CCn1nccc1C(=O)Nc1nccs1 | 104% (inactive) | 93.7% (inactive) | 10% (inactive) | 83.7 | 93.7 | -4.34% (inactive) | 3.65% (inactive)
16 | CC1CCN(C(=O)c2cc(-c3ccc(Cl)c(Cl)c3)on2)CC1 | 77.1% (inactive) | 90.7% (inactive) | 10.5% (inactive) | 80.2 | 90.7 | -2.11% (inactive) | 0.95% (inactive)
17 | Cn1c(=O)c2c(nc(-n3ccnc3)n2C)n(C)c1=O | 105% (inactive) | 101% (inactive) | 8.81% (inactive) | 92.7 | 101 | -4.13% (inactive) | 1.59% (inactive)
18 | CC1Cc2ccccc2N1S(=O)(=O)c1ccc2c(c1)n(C)c(=O)c(=O)n2C (centres undefined) | 80.8% (inactive) | 83.7% (inactive) | -2.65% (inactive) | 86.4 | 83.7 | -4.93% (inactive) | 0% (inactive)
19 | c1ccc(CC2CCN(Cc3nc(-c4ccccc4)no3)CC2)cc1 | 65.1% (inactive) | 87.9% (inactive) | -4.31% (inactive) | 92.2 | 87.9 | -5.13% (inactive) | 0.95% (inactive)
20 | CCn1c(CSc2nc(C)cc(C)n2)nnc1SCC(=O)Nc1ccccc1 | 104% (inactive) | 89.5% (inactive) | 4.12% (inactive) | 85.4 | 89.5 | -4.27% (inactive) | -3.02% (inactive)
21 | Cc1cc(NC(=O)C2CCCC2)nc2c1c(=O)oc1ccccc12 | 60.3% (inactive) | 62.8% (inactive) | -24.9% (inactive) | 87.8 | 62.8 | -5.45% (inactive) | 3.49% (inactive)
22 | COc1ccccc1-n1cnnc1SCC(=O)c1ccc[nH]1 | 106% (inactive) | 108% (inactive) | 9.87% (inactive) | 98.1 | 108 | -2.21% (inactive) | 2.54% (inactive)
